Measurements from the M2OR odorant receptor database.

Columns and labels:
Conditions in all cases: stereoisomer not certain
[1] = target: T1, UniProt Q8VG27
T1 sequence (whole entry): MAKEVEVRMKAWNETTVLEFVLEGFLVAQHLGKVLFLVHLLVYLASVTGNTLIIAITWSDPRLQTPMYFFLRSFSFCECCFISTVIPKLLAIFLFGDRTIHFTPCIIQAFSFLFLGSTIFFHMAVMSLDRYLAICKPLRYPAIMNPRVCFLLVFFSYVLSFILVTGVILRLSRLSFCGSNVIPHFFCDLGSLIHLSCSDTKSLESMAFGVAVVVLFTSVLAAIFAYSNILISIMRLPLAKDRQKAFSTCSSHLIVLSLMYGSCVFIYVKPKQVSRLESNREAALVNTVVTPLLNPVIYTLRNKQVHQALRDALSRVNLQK
Outline: (§1)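 Assay methods differ from source to source, frequently being transient luciferase assays in mammalian cell lines. For each receptor–molecule pair, the label responsive (active) applies when the original authors judged the measured signal statistically different from baseline, and non-responsive (inactive) applies otherwise.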

[2] = target: UniProt Q8VG28
UniProt Q8VG28, sequence (Q8VG28 as listed by the source): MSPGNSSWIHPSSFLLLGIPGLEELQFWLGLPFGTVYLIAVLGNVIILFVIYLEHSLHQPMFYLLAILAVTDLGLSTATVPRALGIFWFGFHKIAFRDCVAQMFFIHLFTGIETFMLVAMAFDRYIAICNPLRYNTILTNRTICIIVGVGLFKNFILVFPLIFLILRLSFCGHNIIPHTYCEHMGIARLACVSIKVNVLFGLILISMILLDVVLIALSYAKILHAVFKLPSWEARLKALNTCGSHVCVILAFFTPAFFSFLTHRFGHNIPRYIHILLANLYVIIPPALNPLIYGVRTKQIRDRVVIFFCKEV
Outline: as §1

[3] = target: T2, UniProt Q8VG49
T2 sequence (whole entry): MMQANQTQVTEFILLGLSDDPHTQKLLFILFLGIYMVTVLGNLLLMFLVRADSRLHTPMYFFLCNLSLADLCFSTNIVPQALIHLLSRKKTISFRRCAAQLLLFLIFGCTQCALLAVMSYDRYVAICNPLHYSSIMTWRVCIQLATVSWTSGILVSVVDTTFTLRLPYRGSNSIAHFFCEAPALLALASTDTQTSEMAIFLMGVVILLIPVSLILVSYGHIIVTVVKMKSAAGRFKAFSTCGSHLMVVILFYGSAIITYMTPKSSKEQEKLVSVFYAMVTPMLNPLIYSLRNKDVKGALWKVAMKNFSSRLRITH
Outline: as §1

[4] = target: T3, UniProt Q8VG53
T3 sequence (whole entry): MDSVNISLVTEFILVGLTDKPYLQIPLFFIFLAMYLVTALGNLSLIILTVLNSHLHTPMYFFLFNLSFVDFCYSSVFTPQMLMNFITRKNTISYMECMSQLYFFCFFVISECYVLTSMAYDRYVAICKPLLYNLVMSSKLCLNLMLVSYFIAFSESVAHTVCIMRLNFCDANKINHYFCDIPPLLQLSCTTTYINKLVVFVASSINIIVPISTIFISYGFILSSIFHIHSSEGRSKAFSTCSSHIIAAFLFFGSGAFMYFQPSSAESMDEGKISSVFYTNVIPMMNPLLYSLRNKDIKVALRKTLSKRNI
Outline: as §1

[5] = target: T4, UniProt Q8VG64
T4 sequence (whole entry): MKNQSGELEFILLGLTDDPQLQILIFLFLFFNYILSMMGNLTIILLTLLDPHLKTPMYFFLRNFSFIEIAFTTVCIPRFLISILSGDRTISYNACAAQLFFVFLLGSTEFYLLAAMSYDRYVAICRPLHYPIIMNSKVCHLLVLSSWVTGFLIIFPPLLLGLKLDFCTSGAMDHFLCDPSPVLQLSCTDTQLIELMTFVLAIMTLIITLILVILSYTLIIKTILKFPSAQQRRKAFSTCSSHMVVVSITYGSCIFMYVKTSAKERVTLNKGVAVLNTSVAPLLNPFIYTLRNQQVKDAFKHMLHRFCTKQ
Outline: as §1

[6] = target: T5, UniProt Q8VG77
T5 sequence (whole entry): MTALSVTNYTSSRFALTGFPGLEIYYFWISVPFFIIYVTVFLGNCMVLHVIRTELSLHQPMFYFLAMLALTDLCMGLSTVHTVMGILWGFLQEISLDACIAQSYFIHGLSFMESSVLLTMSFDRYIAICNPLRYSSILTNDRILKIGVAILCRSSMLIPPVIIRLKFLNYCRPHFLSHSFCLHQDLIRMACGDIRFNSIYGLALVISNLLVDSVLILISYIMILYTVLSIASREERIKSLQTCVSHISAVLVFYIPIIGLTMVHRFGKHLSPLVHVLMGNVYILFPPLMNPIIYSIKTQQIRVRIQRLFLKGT
Outline: as §1

[7] = target: T6, UniProt Q8VG96
T6 sequence (whole entry): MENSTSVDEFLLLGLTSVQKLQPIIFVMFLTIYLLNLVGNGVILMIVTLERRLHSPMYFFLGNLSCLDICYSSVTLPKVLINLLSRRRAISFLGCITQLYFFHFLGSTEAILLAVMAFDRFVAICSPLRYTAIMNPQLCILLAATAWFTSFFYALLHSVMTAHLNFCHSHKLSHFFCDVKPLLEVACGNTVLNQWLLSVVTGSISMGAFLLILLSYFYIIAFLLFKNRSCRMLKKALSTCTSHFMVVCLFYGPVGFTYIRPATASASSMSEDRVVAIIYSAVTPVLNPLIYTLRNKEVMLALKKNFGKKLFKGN
Outline: as §1

[8] = target: T7, UniProt Q8VGB9
T7 sequence (whole entry): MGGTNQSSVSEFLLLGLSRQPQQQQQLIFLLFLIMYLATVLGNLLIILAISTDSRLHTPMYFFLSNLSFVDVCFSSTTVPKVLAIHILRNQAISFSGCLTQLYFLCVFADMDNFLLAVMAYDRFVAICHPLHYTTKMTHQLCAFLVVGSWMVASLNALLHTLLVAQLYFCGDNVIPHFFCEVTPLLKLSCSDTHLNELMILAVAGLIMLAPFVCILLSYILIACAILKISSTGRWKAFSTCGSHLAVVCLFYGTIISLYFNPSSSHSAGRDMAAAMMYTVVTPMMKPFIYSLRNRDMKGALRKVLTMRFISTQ
Outline: as §1

[9] = target: T8, UniProt Q8VGC6
T8 sequence (whole entry): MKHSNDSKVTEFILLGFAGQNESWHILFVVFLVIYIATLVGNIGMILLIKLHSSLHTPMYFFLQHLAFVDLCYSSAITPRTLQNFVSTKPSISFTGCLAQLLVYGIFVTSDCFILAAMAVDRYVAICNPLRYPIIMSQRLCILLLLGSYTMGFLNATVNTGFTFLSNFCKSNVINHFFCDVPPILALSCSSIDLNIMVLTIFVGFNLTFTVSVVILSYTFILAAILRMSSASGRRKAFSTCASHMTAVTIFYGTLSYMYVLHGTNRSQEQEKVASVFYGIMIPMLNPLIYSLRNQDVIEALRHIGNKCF
Outline: as §1

[10] = target: T9, UniProt Q8VGD7
T9 sequence (whole entry): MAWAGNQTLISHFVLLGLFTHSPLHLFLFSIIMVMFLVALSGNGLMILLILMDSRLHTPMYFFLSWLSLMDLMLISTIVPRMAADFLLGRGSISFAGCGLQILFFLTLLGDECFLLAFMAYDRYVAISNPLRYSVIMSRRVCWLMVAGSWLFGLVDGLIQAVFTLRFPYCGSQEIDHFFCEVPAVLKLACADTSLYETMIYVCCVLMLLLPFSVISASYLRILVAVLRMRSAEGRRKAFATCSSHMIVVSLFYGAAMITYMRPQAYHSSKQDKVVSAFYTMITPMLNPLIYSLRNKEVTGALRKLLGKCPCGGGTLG
Outline: as §1

[11] = target: T10, UniProt Q8VGH1
T10 sequence (whole entry): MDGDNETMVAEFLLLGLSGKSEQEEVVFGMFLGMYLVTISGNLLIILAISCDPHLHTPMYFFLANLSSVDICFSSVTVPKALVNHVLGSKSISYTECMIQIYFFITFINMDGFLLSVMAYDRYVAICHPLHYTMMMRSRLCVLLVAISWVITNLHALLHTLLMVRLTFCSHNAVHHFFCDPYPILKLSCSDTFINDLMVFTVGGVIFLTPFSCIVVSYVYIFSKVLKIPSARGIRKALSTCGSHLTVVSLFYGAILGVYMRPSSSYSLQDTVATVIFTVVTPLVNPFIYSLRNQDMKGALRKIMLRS
Outline: as §1

[12] = target: T11, UniProt Q8VGJ1
T11 sequence (whole entry): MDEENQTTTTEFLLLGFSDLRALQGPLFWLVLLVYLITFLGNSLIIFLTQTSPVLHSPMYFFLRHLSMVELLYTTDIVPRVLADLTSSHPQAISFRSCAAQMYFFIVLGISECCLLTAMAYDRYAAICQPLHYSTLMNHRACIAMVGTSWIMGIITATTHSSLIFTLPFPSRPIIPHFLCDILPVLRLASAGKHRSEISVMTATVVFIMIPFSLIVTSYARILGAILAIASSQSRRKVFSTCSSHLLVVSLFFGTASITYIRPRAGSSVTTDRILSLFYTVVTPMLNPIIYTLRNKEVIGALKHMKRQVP
Outline: as §1

[13] = target: T12, UniProt Q8VGJ3
T12 sequence (whole entry): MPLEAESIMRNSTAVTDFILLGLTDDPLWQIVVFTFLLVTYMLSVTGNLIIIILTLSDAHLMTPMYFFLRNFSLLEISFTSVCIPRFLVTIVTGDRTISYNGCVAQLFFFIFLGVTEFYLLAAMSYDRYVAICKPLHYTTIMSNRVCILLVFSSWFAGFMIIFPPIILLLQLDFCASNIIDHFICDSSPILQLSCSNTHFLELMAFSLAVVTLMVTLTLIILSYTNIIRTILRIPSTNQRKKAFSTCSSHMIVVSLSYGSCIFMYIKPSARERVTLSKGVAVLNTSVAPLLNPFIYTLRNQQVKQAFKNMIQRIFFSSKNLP
Outline: as §1

[14] = target: T13, UniProt Q8VGJ5
T13 sequence (whole entry): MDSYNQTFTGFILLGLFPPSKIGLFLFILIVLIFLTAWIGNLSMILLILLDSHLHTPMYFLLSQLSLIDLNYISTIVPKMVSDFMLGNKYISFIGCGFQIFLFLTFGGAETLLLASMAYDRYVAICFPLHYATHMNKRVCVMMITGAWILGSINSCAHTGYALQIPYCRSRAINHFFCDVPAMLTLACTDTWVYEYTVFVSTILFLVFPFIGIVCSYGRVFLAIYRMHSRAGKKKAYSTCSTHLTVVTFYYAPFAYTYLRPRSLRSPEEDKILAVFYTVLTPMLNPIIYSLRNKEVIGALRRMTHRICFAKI
Outline: as §1

[15] = target: T14, UniProt Q8VGL0
T14 sequence (whole entry): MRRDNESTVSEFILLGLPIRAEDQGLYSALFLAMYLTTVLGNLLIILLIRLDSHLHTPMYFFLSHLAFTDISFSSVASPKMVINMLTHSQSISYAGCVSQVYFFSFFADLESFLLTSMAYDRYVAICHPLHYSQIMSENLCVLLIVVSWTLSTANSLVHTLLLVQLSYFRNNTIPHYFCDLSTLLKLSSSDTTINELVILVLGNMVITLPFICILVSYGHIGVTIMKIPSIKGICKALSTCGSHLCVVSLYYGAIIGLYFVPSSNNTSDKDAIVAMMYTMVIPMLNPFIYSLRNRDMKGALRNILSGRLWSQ
Outline: as §1

[16] = target: T15, UniProt Q8VGL7
T15 sequence (whole entry): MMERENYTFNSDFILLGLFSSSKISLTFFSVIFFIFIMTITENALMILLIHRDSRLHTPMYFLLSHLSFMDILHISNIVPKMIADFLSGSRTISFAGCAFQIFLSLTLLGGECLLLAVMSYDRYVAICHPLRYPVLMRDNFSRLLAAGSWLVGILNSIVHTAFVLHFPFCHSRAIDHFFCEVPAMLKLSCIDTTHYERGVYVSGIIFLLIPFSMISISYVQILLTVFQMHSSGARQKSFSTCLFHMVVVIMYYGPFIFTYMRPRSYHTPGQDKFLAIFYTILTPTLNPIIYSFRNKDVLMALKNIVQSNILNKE
Outline: as §1

[17] = target: UniProt Q8VGE3
UniProt Q8VGE3, sequence (Q8VGE3 as listed by the source): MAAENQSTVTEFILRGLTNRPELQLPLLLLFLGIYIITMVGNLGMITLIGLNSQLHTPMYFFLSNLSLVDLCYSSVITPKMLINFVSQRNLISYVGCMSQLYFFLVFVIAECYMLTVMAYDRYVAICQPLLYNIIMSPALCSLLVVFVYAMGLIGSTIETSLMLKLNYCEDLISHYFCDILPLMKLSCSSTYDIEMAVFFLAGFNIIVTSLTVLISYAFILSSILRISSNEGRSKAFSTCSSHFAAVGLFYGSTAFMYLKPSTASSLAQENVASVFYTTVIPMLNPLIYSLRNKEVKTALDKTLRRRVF
Outline: as §1

[18] = target: UniProt Q8VGK6
UniProt Q8VGK6, sequence (Q8VGK6 as listed by the source): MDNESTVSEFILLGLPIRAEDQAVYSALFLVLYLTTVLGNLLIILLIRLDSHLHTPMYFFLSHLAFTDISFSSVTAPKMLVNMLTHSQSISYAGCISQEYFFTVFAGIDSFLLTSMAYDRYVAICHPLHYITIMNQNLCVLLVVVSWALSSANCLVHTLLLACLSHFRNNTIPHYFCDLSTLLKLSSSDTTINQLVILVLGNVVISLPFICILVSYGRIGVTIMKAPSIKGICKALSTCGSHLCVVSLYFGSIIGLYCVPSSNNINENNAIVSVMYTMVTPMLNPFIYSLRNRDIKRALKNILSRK
Outline: as §1

SMILES | odorant receptor agonist call [1] | odorant receptor agonist call [2] | odorant receptor agonist call [3] | odorant receptor agonist call [4] | odorant receptor agonist call [5] | odorant receptor agonist call [6] | odorant receptor agonist call [7] | odorant receptor agonist call [8] | odorant receptor agonist call [9] | odorant receptor agonist call [10] | odorant receptor agonist call [11] | odorant receptor agonist call [12] | odorant receptor agonist call [13] | odorant receptor agonist call [14] | odorant receptor agonist call [15] | odorant receptor agonist call [16] | odorant receptor agonist call [17] | odorant receptor agonist call [18]
CCCCCCO | inactive | inactive | inactive | inactive | inactive | inactive | inactive | active | inactive | inactive | inactive | inactive | inactive | inactive | inactive | inactive | – | –
CC(=O)OCc1ccccc1 | inactive | – | inactive | inactive | inactive | inactive | inactive | inactive | active | inactive | inactive | inactive | inactive | active | inactive | inactive | – | –
CCCCCCCCC(=O)O | inactive | – | active | inactive | inactive | inactive | inactive | inactive | active | inactive | inactive | inactive | inactive | inactive | inactive | inactive | – | –
O=C1CCOc2ccccc21 | inactive | – | inactive | inactive | inactive | inactive | inactive | inactive | inactive | active | active | inactive | inactive | active | inactive | active | active | active
CC(=O)OCC=C(C)C | inactive | – | inactive | inactive | inactive | inactive | inactive | inactive | active | inactive | inactive | inactive | inactive | active | inactive | inactive | – | –
CCCCCCCO | inactive | inactive | inactive | inactive | inactive | inactive | inactive | inactive | active | inactive | inactive | inactive | inactive | active | inactive | inactive | – | –
CCOC(=O)C(C)C | inactive | – | inactive | inactive | inactive | inactive | inactive | inactive | inactive | inactive | inactive | inactive | inactive | active | inactive | active | – | –
CCCCCCCCCC(=O)[O-].[H+] | active | active | active | inactive | inactive | inactive | inactive | inactive | active | inactive | inactive | inactive | inactive | inactive | inactive | inactive | – | –
